Source: ChEMBL document CHEMBL1817572, “New, potent, selective, and short-acting peptidic V1a receptor agonists” (J Med Chem, 2011)
Numbered stars: 1 amine (or outer) side, 2 acyl side, 3 side chain; on linkers, the order of the positions; unused ones are H or OH. Bridge positions count the residues as written; N and C are the ends. Square brackets hold non-standard residues; d marks the D form. Peptide text beside a SMILES is read from it. * marks the point of attachment. Orn(Me) = CN(CCC[C@H](N[*:1])C(=O)[*:2])[*:3]; Bta = N[C@@H](Cc1csc2ccccc12)C(=O)O; 3Thi = N[C@@H](Cc1ccsc1)C(=O)O; Cha = N[C@@H](CC1CCCCC1)C(=O)O; Orn = NCCC[C@H](N)C(=O)O; Dab = NCC[C@H](N)C(=O)O; Ac4c = NC1(C(=O)O)CCC1; N(Me)OMe = CON(C)*; NHCH2CH2OH = OCCN*; X3 = OCCOCCN*; NHOH = ON*

Columns and labels:
[1] = molecular target: T1, Vasopressin V1b receptor (Homo sapiens, UniProt P47901); assay: Agonist activity at recombinant human vasopressin V1b receptor expressed in Flp-In-293 cells by luciferase reporter gene assay; type: functional, cell-based
T1 sequence (P47901 whole entry): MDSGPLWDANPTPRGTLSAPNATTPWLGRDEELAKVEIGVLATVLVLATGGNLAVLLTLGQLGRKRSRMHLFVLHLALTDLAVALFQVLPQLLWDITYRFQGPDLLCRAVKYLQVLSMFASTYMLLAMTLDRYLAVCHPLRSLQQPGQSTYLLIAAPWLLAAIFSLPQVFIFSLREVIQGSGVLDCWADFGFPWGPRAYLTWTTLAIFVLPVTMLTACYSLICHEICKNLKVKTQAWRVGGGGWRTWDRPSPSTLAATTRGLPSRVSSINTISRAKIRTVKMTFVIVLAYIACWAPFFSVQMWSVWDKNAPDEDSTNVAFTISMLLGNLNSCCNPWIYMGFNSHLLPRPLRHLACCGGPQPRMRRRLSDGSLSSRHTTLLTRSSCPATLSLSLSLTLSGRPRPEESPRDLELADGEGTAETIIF
Summary of the method: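 Reporter gene assays in HEK293 cells transiently cotransfected with V1a (human or rat) or human V2 receptor vector plus NFAT-luciferase (V1a) or CRE-luciferase (V2) reporter; V1b in Flp-In-293 stably expressing receptor, OT in CHO-K1 stably expressing receptor, both transiently transfected with NFAT-luciferase. Two days post-transfection, peptides added for 5 h at 37 °C, lysis with luciferin, luminescence read.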

[2] = species on record: Homo sapiens; assay: Selectivity ratio of EC50 for human oxytocin receptor to EC50 for human vasopressin V1a receptor
[3] = species on record: Homo sapiens; assay: Selectivity ratio of EC50 for human vasopressin V1b receptor to EC50 for human vasopressin V1a receptor
[4] = molecular target: Vasopressin V2 receptor (Homo sapiens, UniProt P30518); assay: Agonist activity at recombinant human vasopressin V2 receptor expressed in HEK293 cells by luciferase reporter gene assay; type: functional, cell-based
Vasopressin V2 receptor, sequence (P30518 whole entry): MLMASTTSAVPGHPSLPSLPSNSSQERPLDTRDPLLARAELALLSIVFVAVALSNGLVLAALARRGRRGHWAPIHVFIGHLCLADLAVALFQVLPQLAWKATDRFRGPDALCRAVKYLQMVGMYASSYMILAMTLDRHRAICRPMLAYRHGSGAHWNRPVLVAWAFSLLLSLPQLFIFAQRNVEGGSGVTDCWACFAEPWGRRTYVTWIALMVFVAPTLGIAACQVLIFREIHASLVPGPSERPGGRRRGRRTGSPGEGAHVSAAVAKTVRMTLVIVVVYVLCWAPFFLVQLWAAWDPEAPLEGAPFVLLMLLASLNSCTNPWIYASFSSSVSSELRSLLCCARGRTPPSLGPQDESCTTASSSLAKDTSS

[5] = molecular target: T2, Oxytocin receptor (Homo sapiens, UniProt P30559); assay: Agonist activity at human OT receptor expressed in CHO-K1 cells by luciferase reporter gene assay; type: functional, cell-based
T2 sequence (P30559 whole entry): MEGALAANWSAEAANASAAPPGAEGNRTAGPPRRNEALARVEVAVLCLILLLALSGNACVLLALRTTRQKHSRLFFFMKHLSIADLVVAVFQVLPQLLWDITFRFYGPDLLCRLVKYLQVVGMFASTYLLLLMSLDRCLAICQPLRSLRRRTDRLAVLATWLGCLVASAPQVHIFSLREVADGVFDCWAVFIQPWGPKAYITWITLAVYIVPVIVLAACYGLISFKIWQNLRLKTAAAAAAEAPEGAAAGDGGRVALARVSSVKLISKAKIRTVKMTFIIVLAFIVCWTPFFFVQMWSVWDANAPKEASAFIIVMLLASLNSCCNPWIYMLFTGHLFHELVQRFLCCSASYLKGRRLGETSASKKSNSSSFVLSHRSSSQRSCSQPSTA

[6] = molecular target: Vasopressin V1a receptor (Homo sapiens, UniProt P37288); assay: Agonist activity at recombinant human vasopressin V1a receptor expressed in HEK293 cells by luciferase reporter gene assay; type: functional, cell-based
Vasopressin V1a receptor, sequence (P37288 whole entry): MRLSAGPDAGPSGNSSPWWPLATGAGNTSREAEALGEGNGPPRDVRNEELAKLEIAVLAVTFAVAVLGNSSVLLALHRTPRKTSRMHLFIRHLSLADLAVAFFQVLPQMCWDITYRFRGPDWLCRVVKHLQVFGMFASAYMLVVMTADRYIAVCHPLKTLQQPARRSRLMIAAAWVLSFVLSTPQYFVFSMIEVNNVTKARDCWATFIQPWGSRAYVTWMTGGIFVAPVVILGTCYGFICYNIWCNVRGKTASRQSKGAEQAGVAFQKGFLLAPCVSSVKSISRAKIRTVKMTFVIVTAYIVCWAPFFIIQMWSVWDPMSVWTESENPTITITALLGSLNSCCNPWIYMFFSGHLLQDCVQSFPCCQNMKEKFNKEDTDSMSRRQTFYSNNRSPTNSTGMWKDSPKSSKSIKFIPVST

[7] = molecular target: Vasopressin V1a/V2 (Homo sapiens) (UniProt P30518+P37288); assay: Selectivity ratio of EC50 for human vasopressin V2 receptor to EC50 for human vasopressin V1a receptor
Vasopressin V1a/V2 (Homo sapiens), sequence (P30518 whole entry, looked up): as the sequence (P30518 whole entry) above
Vasopressin V1a/V2 (Homo sapiens), sequence (P37288 whole entry, looked up): as the sequence (P37288 whole entry) above

| Compound | EC50 ([1]; read-out: EC50) [nM] | Ratio EC50 [2] | Ratio EC50 [3] | EC50 ([4]; hek293, read-out: EC50) [nM] | EC50 ([4]; read-out: pEC50 (converted)) [nM] | EC50 ([5]; cho-k1, read-out: EC50) [nM] | EC50 ([5]; read-out: pEC50 (converted)) [nM] | EC50 ([6]; read-out: EC50) [nM] | Ratio EC50 [7] | EC50 ([4]; read-out: EC50) [nM] | EC50 ([6]; hek293, read-out: EC50) [nM] | EC50 ([6]; read-out: pEC50 (converted)) [nM] | EC50 ([1]; flp-in-293, read-out: EC50) [nM] | EC50 ([1]; read-out: pEC50 (converted)) [nM] | EC50 ([5]; read-out: EC50) [nM] |
| --- | --- | --- | --- | --- | --- | --- | --- | --- | --- | --- | --- | --- | --- | --- | --- |
| CC[C@H](C)[C@@H]1NC(=O)[C@H](Cc2ccsc2)NC(=O)[C@@H](N)CSSC[C@@H](C(=O)N2CCC[C@H]2C(=O)N[C@@H](CCN)C(=O)NCC(N)=O)NC(=O)[C@H](CC(N)=O)NC(=O)[C@H](CC(N)=O)NC1=O (H-C[3Thi]INNCP[Dab]G-NH2; disulfide 1-6) | 380 | > 1300 | 51 | > 10000 | > 10000 | > 10000 | > 10000 | 7.4 | > 1300 | – | – | – | – | – | – |
| CC[C@H](C)[C@@H]1NC(=O)[C@H](Cc2ccccc2)NC(=O)[C@@H](N)CSSC[C@@H](C(=O)N2CCC[C@H]2C(=O)N[C@@H](CCCN)C(=O)NCC(N)=O)NC(=O)[C@H](CC(N)=O)NC(=O)[C@H](CC(=O)NO)NC1=O (H-CFID(NHOH)NCP[Orn]G-NH2; disulfide 1-6) | 56 | > 2400 | 13 | – | – | > 10000 | > 10000 | 4.1 | 630 | 2600 | – | – | – | – | – |
| CC[C@H](C)[C@@H]1NC(=O)C2(CCC2)NC(=O)[C@@H](N)CSSC[C@@H](C(=O)N2CCC[C@H]2C(=O)N[C@@H](CCN)C(=O)NCC(N)=O)NC(=O)[C@H](CC(N)=O)NC(=O)[C@H](CC(N)=O)NC1=O (H-C[Ac4c]INNCP[Dab]G-NH2; disulfide 1-6) | 120 | > 830 | 10 | > 10000 | > 10000 | > 10000 | > 10000 | 12 | > 830 | – | – | – | – | – | – |
| CC[C@H](C)[C@@H]1NC(=O)[C@H](Cc2ccsc2)NC(=O)[C@@H](N)CSSC[C@@H](C(=O)N2CCC[C@H]2C(=O)N[C@@H](CCCN)C(=O)NCC(N)=O)NC(=O)[C@H](CC(N)=O)NC(=O)[C@H](CC(N)=O)NC1=O (H-C[3Thi]INNCP[Orn]G-NH2; disulfide 1-6) | 350 | > 1300 | 47 | > 10000 | > 10000 | > 10000 | > 10000 | 7.3 | > 1300 | – | – | – | – | – | – |
| CC[C@H](C)[C@@H]1NC(=O)[C@H](Cc2csc3ccccc23)NC(=O)[C@@H](N)CSSC[C@@H](C(=O)N2CCC[C@H]2C(=O)N[C@@H](CCN)C(=O)NCC(N)=O)NC(=O)[C@H](CC(N)=O)NC(=O)[C@H](CCC(N)=O)NC1=O (H-C[Bta]IQNCP[Dab]G-NH2; disulfide 1-6) | 360 | – | – | > 10000 | > 10000 | > 10000 | > 10000 | – | – | – | > 1000 | > 1000 | – | – | – |
| CC[C@H](C)[C@@H]1NC(=O)[C@H](Cc2ccccc2)NC(=O)[C@@H](N)CSSC[C@@H](C(=O)N2CCC[C@H]2C(=O)N[C@@H](CCCN)C(=O)NCC(N)=O)NC(=O)[C@H](CC(N)=O)NC(=O)[C@H](CCC(=O)N(C)OC)NC1=O (H-CFIE(N(Me)OMe)NCP[Orn]G-NH2; disulfide 1-6) | 540 | > 140 | 7.8 | – | – | > 10000 | > 10000 | 69 | 17 | 1200 | – | – | – | – | – |
| CC[C@H](C)[C@@H]1NC(=O)[C@H](Cc2ccccc2)NC(=O)[C@@H](N)CSSC[C@@H](C(=O)N2CCC[C@H]2C(=O)N[C@@H](CCCNC)C(=O)NCC(N)=O)NC(=O)[C@H](CC(N)=O)NC(=O)[C@H](CC(N)=O)NC1=O (H-CFINNCP[Orn(Me)]G-NH2; disulfide 1-6) | 65 | > 4100 | 27 | > 10000 | > 10000 | > 10000 | > 10000 | 2.4 | > 4100 | – | – | – | – | – | – |
| CC[C@H](C)[C@@H]1NC(=O)[C@H](C)NC(=O)[C@@H](N)CSSC[C@@H](C(=O)N2CCC[C@H]2C(=O)N[C@@H](CCN)C(=O)NCC(N)=O)NC(=O)[C@H](CC(N)=O)NC(=O)[C@H](CCC(N)=O)NC1=O (H-CAIQNCP[Dab]G-NH2; disulfide 1-6) | – | – | – | > 10000 | > 10000 | > 10000 | > 10000 | – | – | – | > 1000 | > 1000 | > 10000 | > 10000 | – |
| CC[C@H](C)[C@@H]1NC(=O)[C@H](Cc2ccc(O)cc2)NC(=O)[C@@H](N)CSSC[C@@H](C(=O)N2CCC[C@H]2C(=O)N[C@@H](CCCN)C(=O)NCC(N)=O)NC(=O)[C@H](CC(N)=O)NC(=O)[C@H](CCC(N)=O)NC1=O | 56 | – | – | – | – | – | – | 0.23 | – | – | – | – | – | – | 3.3 |

Now from value to compound:

| EC50 ([1]; read-out: EC50) [nM] | Ratio EC50 [2] | Ratio EC50 [3] | EC50 ([4]; hek293, read-out: EC50) [nM] | EC50 ([4]; read-out: pEC50 (converted)) [nM] | EC50 ([5]; cho-k1, read-out: EC50) [nM] | EC50 ([5]; read-out: pEC50 (converted)) [nM] | EC50 ([6]; read-out: EC50) [nM] | Ratio EC50 [7] | EC50 ([4]; read-out: EC50) [nM] | EC50 ([6]; hek293, read-out: EC50) [nM] | EC50 ([6]; read-out: pEC50 (converted)) [nM] | EC50 ([1]; flp-in-293, read-out: EC50) [nM] | EC50 ([1]; read-out: pEC50 (converted)) [nM] | EC50 ([5]; read-out: EC50) [nM] | Compound |
| --- | --- | --- | --- | --- | --- | --- | --- | --- | --- | --- | --- | --- | --- | --- | --- |
| 39 | > 2700 | 10 | > 10000 | > 10000 | > 10000 | > 10000 | 3.6 | > 2700 | – | – | – | – | – | – | CC[C@H](C)[C@@H]1NC(=O)[C@H](Cc2ccccc2)NC(=O)[C@@H](N)CSSC[C@@H](C(=O)N2CCC[C@H]2C(=O)N[C@@H](CCCN)C(=O)NCC(N)=O)NC(=O)[C@H](CC(N)=O)NC(=O)[C@H](CC(=O)NC)NC1=O (H-CFID(NHMe)NCP[Orn]G-NH2; disulfide 1-6) |
| 26 | > 1200 | 3.2 | > 10000 | > 10000 | > 10000 | > 10000 | 8 | > 1200 | – | – | – | – | – | – | CC[C@H](C)[C@@H]1NC(=O)[C@H](Cc2ccccc2)NC(=O)[C@@H](N)CSSC[C@@H](C(=O)N2CCC[C@H]2C(=O)N[C@@H](CCCN)C(=O)NCC(N)=O)NC(=O)[C@H](CC(N)=O)NC(=O)[C@H](CC(=O)NCCO)NC1=O (H-CFID(NHCH2CH2OH)NCP[Orn]G-NH2; disulfide 1-6) |
| 30 | > 1700 | 5.2 | > 10000 | > 10000 | > 10000 | > 10000 | 5.7 | > 1700 | – | – | – | – | – | – | CCNC(=O)C[C@@H]1NC(=O)[C@H]([C@@H](C)CC)NC(=O)[C@H](Cc2ccccc2)NC(=O)[C@@H](N)CSSC[C@@H](C(=O)N2CCC[C@H]2C(=O)N[C@@H](CCCN)C(=O)NCC(N)=O)NC(=O)[C@H](CC(N)=O)NC1=O (H-CFID(NHEt)NCP[Orn]G-NH2; disulfide 1-6) |
| 41 | > 2000 | 8.5 | > 10000 | > 10000 | > 10000 | > 10000 | 4.8 | > 2000 | – | – | – | – | – | – | CC[C@H](C)[C@@H]1NC(=O)[C@H](Cc2ccccc2)NC(=O)[C@@H](N)CSSC[C@@H](C(=O)N2CCC[C@H]2C(=O)N[C@@H](CCCN)C(=O)NCC(N)=O)NC(=O)[C@H](CC(N)=O)NC(=O)[C@H](CC(=O)NCCOCCO)NC1=O (H-CFID(X3)NCP[Orn]G-NH2; disulfide 1-6) |
| 18 | > 6200 | 11 | > 10000 | > 10000 | > 10000 | > 10000 | 1.6 | > 6200 | – | – | – | – | – | – | CC[C@H](C)[C@@H]1NC(=O)[C@H](CC2CCCCC2)NC(=O)[C@@H](N)CSSC[C@@H](C(=O)N2CCC[C@H]2C(=O)N[C@@H](CCN)C(=O)NCC(N)=O)NC(=O)[C@H](CC(N)=O)NC(=O)[C@H](CC(N)=O)NC1=O (H-C[Cha]INNCP[Dab]G-NH2; disulfide 1-6) |
